Results pooled from the literature.
Compare with care: the assays were run in different laboratories. pIC50: −log10 of the molar value.
KDM4D: Lysine-specific demethylase 4D (KDM4D, Homo sapiens, UniProt Q6B0I6)
SIRT2: NAD-dependent protein deacetylase sirtuin-2 (SIRT2, Homo sapiens, UniProt Q8IXJ6)
RORC: Nuclear receptor ROR-gamma (RORC, Homo sapiens, UniProt P51449)
SLC22A8: Organic anion transporter 3 (SLC22A8, Homo sapiens, UniProt Q8TCC7)
AMY2: Pancreatic alpha-amylase (AMY2, Sus scrofa, UniProt P00690)
Maoa: Amine oxidase [flavin-containing] A (Maoa, Rattus norvegicus, UniProt P21396)
polA: DNA polymerase I, thermostable (polA, Thermus aquaticus, UniProt P19821)
CDC7: Cell division cycle 7-related protein kinase (CDC7, Homo sapiens, UniProt O00311)

`O=C(O)c1ccnc2c(O)cccc12` gave a pIC50 of 5.14 (KDM4D; enzyme activity, inhibitor, AlphaScreen).
With `CCCCCCCCCCCCNC(=S)NCCCC[C@H](NC(=O)OCc1ccccc1)C(=O)N[C@@H](CCCCN)C(=O)N[C@@H](CCCNC(=N)N)C(N)=O` the pIC50 was 7.05 (SIRT2; enzyme activity, inhibitor).
`O=S(=O)(c1cc(C(F)(F)F)ccn1)N1CCc2ccc(OCc3c(F)cccc3Cl)cc21` has a pIC50 of 6.74 (RORC; ligand displacement, radioligand).
The pIC50 of `Cc1nccc2c1c(=O)n(C)c1cc(OC[C@@H](N)CC(C)C)c(C#N)cc21` is reported as 7.22 (Cyclin-G-associated kinase (GAK, Homo sapiens, UniProt O14976); enzyme activity, inhibitor, radiometric).
With `CCCCC(=O)N(Cc1ccc(-c2ccccc2-c2nnn[nH]2)cc1)[C@H](C(=O)O)C(C)C` the pIC50 was 6.60 (SLC22A8; transporter uptake, inhibitor).
The pIC50 of `O=C1Nc2ccccc2/C1=N/NS(=O)(=O)c1ccc(Cl)cc1` is reported as 5.43 (AMY2; enzyme activity, inhibitor).
With `CN1CCN(c2ccc(Nc3ncc4cc(C#N)c(=O)n(C5CCCC5)c4n3)cc2)CC1` the pIC50 was 6.33 (Ribosomal protein S6 kinase alpha-1 (RPS6KA1, Homo sapiens, UniProt Q15418); enzyme activity, inhibitor).
`CCn1ncc2c1-c1cnc(N)c(c1)O[C@H](C)c1cc(F)ccc1-c1nn(C)nc1C2` has a pIC50 of 7.62 (Tyrosine-protein kinase Fer (FER, Homo sapiens, UniProt P16591); enzyme activity, inhibitor, radiometric).
`O=S(=O)(c1cccc(C(F)(F)F)c1)N1CCc2ccc(OCc3c(F)cccc3Cl)cc21` gave a pIC50 of 6.92 (RORC; ligand displacement, radioligand).
With `Cc1ccc(S(=O)(=O)Nc2ccccc2C(=O)Nc2nc(-c3cc(Cl)ccc3Cl)cs2)cc1` the pIC50 was 5.92 (Genome polyprotein, protease (Hepatitis C virus genotype 1b, UniProt Q9WMX2); enzyme activity, inhibitor, FRET).
`Cc1ccc2cc(C=NN=C3CS(=O)(=O)N(C)c4ccccc43)c(Cl)nc2c1` gave a pIC50 of 5.74 (Maoa; enzyme activity, inhibitor, fluorescence).
For `CCCCCCCCCCCCNC(=S)NCCCC[C@H](NC(=O)OCc1ccccc1)C(=O)N[C@@H](Cc1c[nH]c2ccccc12)C(=O)N[C@@H](CCCCNC(=N)N)C(N)=O`, the pIC50 was 6.68 (SIRT2; enzyme activity, inhibitor).
For `O=S(=O)(c1cccc(C(F)(F)F)c1)N1CCc2ccc(OCc3c(Cl)cccc3C(F)(F)F)cc21`, the pIC50 was 6.77 (RORC; ligand displacement, radioligand).
With `CC(=NN=C1CS(=O)(=O)N(C)c2ccccc21)c1cc(Cl)sc1Cl` the pIC50 was 5.61 (Maoa; enzyme activity, inhibitor, fluorescence).
The pIC50 of `O=S(=O)(c1cc(Cl)cc(Cl)c1)N1CCc2ccc(OCc3c(F)cccc3Cl)cc21` is reported as 6.47 (RORC; ligand displacement, radioligand).
`Cc1cnc(-c2ccc(-c3ccc(NC(=O)Nc4c(F)cc(F)cc4F)cc3F)c3c2C(=O)NC3)[nH]1` has a pIC50 of 8.38 (Myosin-IIIb (MYO3B, Homo sapiens, UniProt Q8WXR4); enzyme activity, inhibitor).
`C=C(NC(=O)[C@H](CCCCNC(=S)CCCCCCCCCCCCC)NS(C)(=O)=O)C(=O)N[C@@H](CCCNC(=N)N)C(N)=O` has a pIC50 of 7.52 (SIRT2; enzyme activity, inhibitor).
`COc1ccc(S(=O)(=O)N/N=C2\C(=O)Nc3ccc(Cl)cc32)cc1` has a pIC50 of 4.88 (AMY2; enzyme activity, inhibitor).
The pIC50 of `O=S(=O)(c1ccccc1)N1CCc2ccc(OCc3c(F)cccc3Cl)cc21` is reported as 6.10 (RORC; ligand displacement, radioligand).
The pIC50 of `CCCCCCCCCCCCNC(=S)NCCCC[C@H](NC(=O)OCc1ccccc1)C(=O)N[C@@H](Cc1c[nH]c2ccccc12)C(=O)N[C@@H](CCCNC(=N)N)C(N)=O` is reported as 6.82 (SIRT2; enzyme activity, inhibitor).
The pIC50 of `CCCCCCCCCCCCCCCCCC(=O)Oc1ccc2ccc(=O)oc2c1` is reported as under 3.70 (polA; enzyme activity, inhibitor).
For `Cc1cc(-c2cc3nc([C@@H](N)C(C)C)[nH]c(=O)c3s2)ccn1`, the pIC50 was 5.75 (CDC7; enzyme activity, inhibitor).
The pIC50 of `O=C(O)CNC(=O)C(=O)O` is reported as 4.47 (KDM4D; enzyme activity, inhibitor, AlphaScreen).
`OC[C@@H]1[C@@H](O)[C@H](O)[C@@H](O)[C@@H]2O[C@H]12` has a pIC50 of 4.57 (Beta-glucosidase (GBA2, Homo sapiens, UniProt Q9HCG7); enzyme activity, inhibitor; pH 5, lysate).
For `O=C1Nc2ccc(Cl)cc2/C1=N/NS(=O)(=O)c1cc(Cl)cc(Cl)c1O`, the pIC50 was 5.96 (AMY2; enzyme activity, inhibitor).
The pIC50 of `CNC(=O)c1cc2c(Oc3ccc(NC(=O)C4(C(=O)Nc5ccc(F)cc5)CC4)cc3)ccnc2cc1OC` is reported as 7.54 (Ephrin type-A receptor 5 (EPHA5, Homo sapiens, UniProt P54756); enzyme activity, inhibitor, radiometric).
With `O=C1Nc2ccccc2/C1=N/NS(=O)(=O)c1cc(Cl)cc(Cl)c1O` the pIC50 was 5.80 (AMY2; enzyme activity, inhibitor).
For `CC(=NN=C1CS(=O)(=O)N(C)c2ccccc21)c1sccc1Cl`, the pIC50 was 5.98 (Maoa; enzyme activity, inhibitor, fluorescence).
For `CCCCCCCCCCCCNC(=S)NCCCC[C@H](NC(=O)OCc1ccccc1)C(=O)N[C@@H](Cc1c[nH]c2ccccc12)C(=O)N[C@@H](CCNC(=N)N)C(N)=O`, the pIC50 was 6.80 (SIRT2; enzyme activity, inhibitor).
With `O=C(O)C1=CC(=C(c2ccc(O)c(C(=O)O)c2)c2ccc(O)c(C(=O)O)c2)C=CC1=O` the pIC50 was 6.27 (Flap endonuclease 1 (Homo sapiens, UniProt P39748); enzyme activity, inhibitor; with preincubation).
`O=S(=O)(c1cncc(C(F)(F)F)c1)N1CCc2ccc(OCc3c(F)cccc3Cl)cc21` has a pIC50 of 6.54 (RORC; ligand displacement, radioligand).
`COc1ccc2c(Oc3ccc4c(C(=O)Nc5ccccc5N)cccc4c3)ccnc2c1` has a pIC50 of under 5.00 (Voltage-dependent L-type calcium channel subunit alpha-1C (CACNA1C, Homo sapiens, UniProt Q13936); ion current, inhibitor).
The pIC50 of `CC(C)[C@H](N)c1nc2cc(N3CCNCC3)sc2c(=O)[nH]1` is reported as under 5.00 (CDC7; enzyme activity, inhibitor).
`CCCCCCCCCCCCNC(=O)NCCCC[C@H](NS(C)(=O)=O)C(=O)N[C@H](C)C(=O)N[C@@H](CCCNC(=N)N)C(N)=O` gave a pIC50 of 6.12 (SIRT2; enzyme activity, inhibitor).
With `CC(C)[C@H]1CC[C@H](C(=O)N[C@H](Cc2ccccc2)C(=O)O)CC1` the pIC50 was 6.07 (SLC22A8; transporter uptake, inhibitor).
The pIC50 of `COc1oc(=O)c2cc(N)ccc2c1Cl` is reported as 5.80 (Rhomboid protease GlpG (glpG, Escherichia coli, UniProt P09391); enzyme activity, inhibitor).
With `O=S(=O)(c1cccc(C(F)(F)F)c1)N1c2cc(OCc3c(F)cccc3Cl)ccc2CC1C(F)(F)F` (stereo not shown) the pIC50 was 6.72 (RORC; ligand displacement, radioligand).
The pIC50 of `CCNC(=O)[C@H](CCCNC(=N)CCl)NC(=O)c1ccccc1` is reported as 4.59 (Protein-arginine deiminase type-3 (PADI3, Homo sapiens, UniProt Q9ULW8); enzyme activity, inhibitor).
`C=C(C)[C@@H]1CCC(C)=C[C@H]1c1c(O)cc(CCC)cc1O` gave a pIC50 of under 5.00 (Prostaglandin E synthase (PTGES, Homo sapiens, UniProt O14684); enzyme activity, inhibitor).
The pIC50 of `COc1cccc(S(=O)(=O)N2CCc3ccc(OCc4c(F)cccc4Cl)cc32)c1` is reported as 6.60 (RORC; ligand displacement, radioligand).
`CC(C)[C@H](N)c1nc2cc(-c3ccnnc3)sc2c(=O)[nH]1` gave a pIC50 of 5.41 (CDC7; enzyme activity, inhibitor).
The pIC50 of `CC/C=C\C/C=C\C/C=C\C/C=C\C/C=C\CCCC(=O)O` is reported as under 4.00 (polA; enzyme activity, inhibitor).
For `CCn1c(-c2nc3cc(C(=O)N4CCC[C@@H](N)C4)cc(OC)c3n2C)cc2cccnc21`, the pIC50 was under 4.80 (Muscarinic acetylcholine receptor M2 (CHRM2, Homo sapiens, UniProt P08172); calcium signal, antagonist, fluorescence).
